Screens as filed in PubChem.
Hits are enriched below; roughly 1.5% of the tested compounds scored in any of these assays.
PKA-R2B activ = PKA-R2B complex activation. hit rate 0.079% among 340,000. AID 504700. activation, % at 11.4 µM. PKA-R2B holoenzyme dissociation, Cy5-IP20 fluorescence polarization; R2B truncated from residue 108, S112A mutant; 0% DMSO only, 100% 113 µM cGMP;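 active = activation above a cutoff set at the mean over all compounds plus 3 SD, cut at about 18% in these data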;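 also: higher means more holoenzyme dissociation and a rise in polarization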
Target sequence (P31323 whole entry, looked up, other chains not shown, the tested form may be a part): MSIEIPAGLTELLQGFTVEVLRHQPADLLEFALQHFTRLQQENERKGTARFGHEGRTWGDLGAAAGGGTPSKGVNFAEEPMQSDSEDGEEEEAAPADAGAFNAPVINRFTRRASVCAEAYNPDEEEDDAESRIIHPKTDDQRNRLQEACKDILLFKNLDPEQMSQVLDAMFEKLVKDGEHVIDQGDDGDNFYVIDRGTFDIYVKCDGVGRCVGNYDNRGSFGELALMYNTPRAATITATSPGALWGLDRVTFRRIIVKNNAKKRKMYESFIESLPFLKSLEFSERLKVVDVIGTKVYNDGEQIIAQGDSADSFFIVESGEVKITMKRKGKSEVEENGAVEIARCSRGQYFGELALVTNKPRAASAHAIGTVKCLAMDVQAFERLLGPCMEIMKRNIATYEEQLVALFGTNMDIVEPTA
S100A4 MyoIIA = S100A4-myosin IIA interaction inhibition; inhibition, % at 10.7 µM; AID 652163; S100A4/TAMRA-MyoIIA peptide fluorescence polarization; hit rate 0.14% among 360,000; P26447;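 active = mean inhibition of at least 70% across replicates, with every replicate also reaching that level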
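incubation = readout 5 min after mixing, signal stable up to 60 min | system = S100A4 monomer protein | buffer or medium = HEPES pH 7.2 with CaCl2, KCl, NaCl, DTT, Triton | benchmarks = neutral control DMSO, positive control TFP | also added = fluorescent myosin IIA peptide, 5 nM | compound dosing = one concentration per compound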
CRFR2-BP antag = CRF-BP/CRF-R2 complex antagonism | HEK293 CRF-R2/CRF-BP, CRF-induced calcium fluorescence | inhibition, % at 11.8 µM | hit rate 0.59% among 350,000 | AID 588475;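 active = inhibition of the ligand-induced calcium signal above about 50% at the single tested concentration, limit read from the data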
SIRT5 block = sirtuin-5 (human) deacylase inhibition | Q9NXA8 | Purified SirT5, succinyl-peptide AMC, trypsin-coupled fluorescence | inhibition, % at 15 µM | hit rate 1.1% among 330,000 | AID 652115; in the data active = inhibition above about 15%
PKA-R1A act = activates the PKA-R1A holoenzyme complex | hit rate 0.083% among 340,000 | activation, % at 11.4 µM | PKA-R1A dissociation, Cy5-IP20 fluorescence polarization; scaled: DMSO 0%, 113 µM cGMP 100% | P00514+P68181;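 active = percent activation above the mean of all tested compounds plus 3 SD, cut at about 19% in these data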;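 also: higher means more PKAc released from R1A so a rise in polarization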
Starred values were filed as active, the others as inactive; . = not tested or not shown; ! = not active in a repeat.

SMILES | PKA-R2B activ | S100A4 MyoIIA | CRFR2-BP antag | SIRT5 block | PKA-R1A act
COc1ccc2c3c(n(C)c2c1)[C@@H](CO)N(C(=O)C1CCC1)CC31CN(C(=O)CN(C)C)C1 | . | -18.9 | . | 15.0* | .
COc1ccc(CNC(=O)c2sc(=S)n(-c3ccc(OC)cc3)c2N)cc1 | -15.3 | . | 66.5* | . | -9.8
COc1ccccc1N1CCN(C(=O)/C=C/c2ccccc2)CC1 | -4.0 | . | -25.5 | . | -0.5
CN(C)c1ccc2c(c1)[C@H]1C[C@H](CC(=O)NCc3ccc(Oc4ccccc4)cc3)O[C@H](CO)[C@H]1O2 | . | -1.5 | . | 20.5* | .
C/C=C/c1ccc2c(c1)[C@H]1[C@H](CCN1S(=O)(=O)c1ccccc1C)[C@@H](CO)N2 | . | 0.0 | . | 7.3 | .
C[C@@H]1CN([C@H](C)CO)C(=O)Cc2cc(NS(=O)(=O)c3ccc(Cl)cc3)ccc2O[C@H]1CN(C)Cc1ccc(Oc2ccccc2)cc1 | . | -24.2 | . | 20.0* | .
C[C@@H]1CN([C@H](C)CO)C(=O)c2cc(NC(=O)c3ccncc3)ccc2O[C@H]1CN(C)C(=O)NC1CCCCC1 | . | -1.5 | . | 7.7 | .
O=C(Nc1cc(S(=O)(=O)N2CCCCC2)ccc1O)c1ccccc1NS(=O)(=O)c1ccc(F)cc1 | -8.6 | 6.1 | 7.9 | 5.7 | -9.8
COC(CN1CCc2c(C)nc3c(C#N)cnn3c21)OC | -0.1 | -1.1 | -10.2 | 17.3* | 4.8
O=C(Nc1ccc(-c2ccccc2)cc1)[C@H]1[C@H](CO)[C@H]2Cn3c(cccc3=O)[C@H]2N1CC1CCCC1 | . | -2.4 | . | 5.8 | .
O=C(CCS(=O)(=O)c1ccccc1)N1CCCc2ccccc21 | 2.4 | -6.2 | 7.2 | 17.2* | -9.1
CO[C@@H]1CN(C)C(=O)c2ccc(NC(=O)c3cnccn3)cc2OC[C@@H](C)NC[C@H]1C | . | 9.8 | . | 15.4* | .
C[C@H](CO)N1C[C@H](C)[C@H](CN(C)Cc2ccc(F)cc2)Oc2ncc(-c3cccc(C(F)(F)F)c3)cc2C1=O | . | -1.9 | . | -1.6 | .
CC(=O)NC1=NN(C(C)=O)C(C)(c2ccccn2)S1 (stereo not drawn) | -1.2 | 1.5 | 52.1* | 0.8 | 0.1
Cc1ccc(-c2ccc3c(c2)O[C@@H](CN(C)C(=O)C2CCC2)[C@@H](C)CN([C@@H](C)CO)S3(=O)=O)cc1 | . | 1.5 | . | 9.1 | .
Cc1nc2c(C#N)cnn2c2c1CCNN2C | -7.5 | 4.9 | -9.6 | 1.0 | 6.7
COc1ccc(-c2ccc3c(c2)[C@@H]2[C@@H](CCN2S(=O)(=O)c2ccc(F)cc2)[C@H](CO)N3C)cc1 | . | 0.9 | . | 16.0* | .
Cn1c(=O)c2c(-c3ccccc3)n(-c3cccc(O)c3)cc2n(C)c1=O | . | 1.4 | . | 38.7* | .
C[C@@H]1CN([C@H](C)CO)C(=O)CCCn2nncc2CO[C@H]1CN(C)C(=O)Nc1cccc2ccccc12 | 2.1 | 6.0 | -1.8 | 75.6* | -0.3
CNC[C@@H]1Oc2ccc(NC(=O)Nc3cccc4ccccc34)cc2C(=O)N([C@H](C)CO)C[C@@H]1C | . | 137.3* | . | 4.8 | .
C[C@@H]1CN([C@@H](C)CO)C(=O)c2cc(NC(=O)c3ccncc3)ccc2O[C@H]1CN(C)Cc1ccc2c(c1)OCO2 | . | -0.8 | . | -5.3 | .
CC(C)(C)Cc1nnc(NC(=O)Cc2cccs2)s1 | . | -4.9 | -30.4 | 29.4* | .
Cc1ccc(S(=O)(=O)Nc2ccc3c(c2)C(=O)N([C@H](C)CO)C[C@H](C)[C@@H](CN(C)Cc2ccc(C(F)(F)F)cc2)OCCCC[C@H](C)O3)cc1 | . | -7.1 | . | 20.7* | .
C[C@H](CO)N1C[C@H](C)[C@@H](CN(C)C(=O)Nc2ccccc2)Oc2c(NS(=O)(=O)c3cccs3)cccc2C1=O | -2.5 | -6.1 | -1.9 | 24.5* | 9.0
COc1ccc(NC(=O)CSc2nnc3ccc(-c4cccnc4)nn23)cc1 | -10.2 | -1.9 | 6.0 | 1.6 | -2.9
CCCNC(=S)N1CCC(NC(=O)c2ccc(C)cc2)CC1 | 11.6 | -0.5 | -3.0 | 24.7* | -3.2
C[C@@H]1CN([C@H](C)CO)C(=O)c2c(c3ccccc3n2C)-c2ccccc2CO[C@@H]1CN(C)S(=O)(=O)c1ccc(C(F)(F)F)cc1 | . | -1.0 | . | 32.5* | .
COC1(OC)N=C(N)C2(C#N)C(c3ccc(C)cc3)C12C#N (stereo not drawn) | -2.0 | . | 6.4 | . | 4.3
